≈ marks a conversion by molar mass, not a printed value.
Assays:
MT4 [1] = test: Cell viability at a concentration of 100(1.1) ug/mL (uM).; format: functional, Homo sapiens
MT4 [2] = test: Compound was evaluated for inhibitory effect against MT-4 cells of HIV-2 at a concentration of 100(101) ug/mL (uM).; format: functional, Homo sapiens
In short: (§1)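 HIV-2 (ROD strain) infected MT-4 cells at multiplicity of infection 0.02, incubated with a range of compound concentrations for 4 days. Viable cells counted by MTT method. Per-concentration inhibition of virus-induced cytopathogenicity; values are means of two separate experiments.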

MT4 [3] = test: Cell viability at a concentration of 4(4) ug/mL (uM).; format: functional, Homo sapiens
MT4 [4] = test: Compound was evaluated for inhibitory effect against MT-4 cells of HIV-1 at a concentration of 100(101) ug/mL (uM).; format: functional, Homo sapiens
In short: (§2)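 HIV-1 (HTLV-III_B) infected MT-4 cells at multiplicity of infection 0.02, incubated with a range of compound concentrations for 4 days. Viable cells counted by MTT method. Per-concentration inhibition of virus-induced cytopathogenicity; values are means of two separate experiments.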

[5] = molecular target: Human immunodeficiency virus type 1 protease (Human immunodeficiency virus 1) (UniProt Q72874); test: Compound tested for % inhibition of giant cell formation at a concentration of 101 uM
In short: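 MOLT-4 cells were co-cultured 24 h with an equal number of HUT-78/HTLV-III_B cells in the presence of compound. Giant (syncytial) cells were counted microscopically and inhibition of giant cell formation was scored.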

[6] = molecular target: Human immunodeficiency virus type 1 reverse transcriptase (Human immunodeficiency virus 1) (UniProt Q72547); test: Inhibitory dose at a concentration 505 uM cell-free HIV-1 Reverse Transcriptase
In short: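 HIV-1 RT from disrupted, partially purified and concentrated virions. 37 °C for 30 min in 50 mM Tris-HCl pH 8.4, 2 mM DTT, 100 mM KCl, 10 mM MgCl₂, 0.1% Triton X-100, 1 µCi [methyl-³H]dTTP, 0.01 unit poly(rA)·oligo(dT). Stopped with 5% TCA; precipitate collected on glass-fiber filters and counted by scintillation. Means of two experiments; variation ≤10%.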

MT4 [7] = test: Compound was evaluated for inhibitory effect against MT-4 cells of HIV-2 at a concentration of 0.8(0.8) ug/mL (uM).; format: functional, Homo sapiens; in short: as §1
MT4 [8] = test: Compound tested for its ability to reduce viability of mock-infected MT-4 cells.; format: functional; conditions: Homo sapiens, read-out: CD50 (the source's name)
In short: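 Mock-infected MT-4 cells were incubated 4 days with a range of compound concentrations, and viability was read by MTT. CD50 is the 50% cytotoxic dose from reduced viability, given as the mean of two separate experiments.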

MT4 [9] = test: Cell viability at a concentration of 20(20.2) ug/mL (uM).; format: functional, Homo sapiens
[10] = molecular target: Human immunodeficiency virus type 1 reverse transcriptase (Human immunodeficiency virus 1) (UniProt Q72547); test: Compound tested for % inhibition of cell-free HIV-1 Reverse Transcriptase at a concentration of 20.2 uM.
In short: (§3)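 HIV-1 RT came from disrupted, partially purified, concentrated virions. Reaction ran 30 min at 37 °C in 50 mM Tris-HCl pH 8.4 with 2 mM DTT, 100 mM KCl, 10 mM MgCl2, 0.1% Triton X-100, [methyl-3H]dTTP (1 µCi, 30 Ci/mmol), poly(rA)·oligo(dT) template and compound. It was stopped with 5% TCA, and precipitate was filter-collected and scintillation-counted. Variation was at most 10%.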

MT4 [11] = test: Compound was evaluated for inhibitory effect against MT-4 cells of HIV-1 at a concentration of 20(20.2) ug/mL (uM).; format: functional, Homo sapiens; in short: as §2
MT4 [12] = test: Compound was evaluated for inhibitory effect against MT-4 cells of HIV-2 at a concentration of 4(4) ug/mL (uM).; format: functional, Homo sapiens; in short: as §1
MT4 [13] = test: Compound tested for its inhibition of HIV-1 induced cytopathogenicity in MT-4 cells.; format: functional; conditions: Homo sapiens, read-out: ED50 (the source's name)
In short: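 MT-4 cells infected with HIV-1 (HTLV-III_B) at MOI 0.02 and incubated 4 days with a range of compound concentrations. Viable cells were counted by MTT. ED50 is the 50% antiviral dose from inhibition of virus-induced cytopathogenicity, given as the mean of two separate experiments.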

MT4 [14] = test: Compound was evaluated for inhibitory effect against MT-4 cells of HIV-2 at a concentration of 20(20.2) ug/mL (uM).; format: functional, Homo sapiens; in short: as §1
[15] = molecular target: Human immunodeficiency virus type 1 reverse transcriptase (Human immunodeficiency virus 1) (UniProt Q72547); test: Compound tested for % inhibition of cell-free HIV-1 Reverse Transcriptase at a concentration of 4 uM; in short: as §3
MT4 [16] = test: Compound was evaluated for inhibitory effect against MT-4 cells of HIV-1 at a concentration of 0.8(0.8) ug/mL (uM).; format: functional, Homo sapiens; in short: as §2
MT4 [17] = test: Compound was evaluated for inhibitory effect against MT-4 cells of HIV-1 at a concentration of 4(4) ug/mL (uM).; format: functional, Homo sapiens; in short: as §2
MT4 [18] = test: Cell viability at a concentration of 0.8(0.8) ug/mL (uM).; format: functional, Homo sapiens
MT4 [19] = test: Compound tested for its inhibition of HIV-2 induced cytopathogenicity in MT-4 cells.; format: functional; conditions: Homo sapiens, read-out: ED50 (the source's name)
In short: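 MT-4 cells infected with HIV-2 (ROD) at MOI 0.02 and incubated 4 days with a range of compound concentrations. Viable cells were counted by MTT. ED50 is the dose giving 50% inhibition of virus-induced cytopathogenicity, given as the mean of two separate experiments.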

[20] = molecular target: Human immunodeficiency virus type 1 reverse transcriptase (Human immunodeficiency virus 1) (UniProt Q72547); test: Compound tested for % inhibition of cell-free HIV-1 Reverse Transcriptase at a concentration of 505 uM; in short: as §3
MT4 [21] = test: Compound was evaluated for inhibitory effect against MT-4 cells of HIV-2 at a concentration of 4(6.7) ug/mL (uM).; format: functional, Homo sapiens; in short: as §1
MT4 [22] = test: Cell viability at a concentration of 100(167) ug/mL (uM).; format: functional, Homo sapiens
MT4 [23] = test: Compound was evaluated for inhibitory effect against MT-4 cells of HIV-2 at a concentration of 0.8(1.3) ug/mL (uM).; format: functional, Homo sapiens; in short: as §1
MT4 [24] = test: Compound was evaluated for inhibitory effect against MT-4 cells of HIV-1 at a concentration of 20(33.4) ug/mL (uM).; format: functional, Homo sapiens; in short: as §2
MT4 [25] = test: Compound was evaluated for inhibitory effect against MT-4 cells of HIV-1 at a concentration of 100(167) ug/mL (uM).; format: functional, Homo sapiens; in short: as §2
[26] = molecular target: Human immunodeficiency virus type 1 reverse transcriptase (Human immunodeficiency virus 1) (UniProt Q72547); conditions: 33.4 uM
MT4 [27] = test: Compound was evaluated for inhibitory effect against MT-4 cells of HIV-1 at a concentration of 0.8(1.3) ug/mL (uM).; format: functional, Homo sapiens; in short: as §2
MT4 [28] = test: Cell viability at a concentration of 4(6.7) ug/mL (uM).; format: functional, Homo sapiens
[29] = molecular target: Human immunodeficiency virus type 1 reverse transcriptase (Human immunodeficiency virus 1) (UniProt Q72547); conditions: 6.7 uM
MT4 [30] = test: Compound was evaluated for inhibitory effect against MT-4 cells of HIV-2 at a concentration of 20(33.4) ug/mL (uM).; format: functional, Homo sapiens; in short: as §1
MT4 [31] = test: Cell viability at a concentration of 0.8(1.3) ug/mL (uM).; format: functional, Homo sapiens
[32] = molecular target: Human immunodeficiency virus type 1 reverse transcriptase (Human immunodeficiency virus 1) (UniProt Q72547)
MT4 [33] = test: Cell viability at a concentration of 20(33.4) ug/mL (uM).; format: functional, Homo sapiens
MT4 [34] = test: Compound was evaluated for inhibitory effect against MT-4 cells of HIV-2 at a concentration of 100(167) ug/mL (uM).; format: functional, Homo sapiens; in short: as §1
MT4 [35] = test: Compound was evaluated for inhibitory effect against MT-4 cells of HIV-1 at a concentration of 4(6.7) ug/mL (uM).; format: functional, Homo sapiens; in short: as §2

In the case of `O=S(=O)([O-])c1cc(NS(=O)(=O)c2ccc(-c3ccc(S(=O)(=O)Nc4cc(S(=O)(=O)[O-])c5cccc(S(=O)(=O)[O-])c5c4)cc3)cc2)cc2c(S(=O)(=O)[O-])cccc12.[Na+].[Na+].[Na+].[Na+]`, the Cell viability (MT4 [1]) is reported as 0, the Inhibition (MT4 [2]) is reported as 94% and the Cell viability (MT4 [3]) is reported as 0. For the same compound, the Inhibition (MT4 [4]) was 100%, the inhibition [5] was 100% and the ID50 [6] was 370 µg/mL. For the same compound, the Inhibition (MT4 [7]) was 0%, the CC50 (MT4 [8]) was over 100 µg/mL and the Cell viability (MT4 [9]) was 0. The inhibition [10] was 0%, the Inhibition (MT4 [11]) was 8% and the Inhibition (MT4 [12]) was 1%. The EC50 (MT4 [13]) was 42 µg/mL, the Inhibition (MT4 [14]) was 9% and the inhibition [15] was 0%. For the same compound, the Inhibition (MT4 [16]) was 0%, the Inhibition (MT4 [17]) was 1% and the Cell viability (MT4 [18]) was 1. The EC50 (MT4 [19]) was 43 µg/mL and the inhibition [20] was 100%.
In the case of `CCCCCCCCCCCCCCCC(=O)Nc1cc(S(=O)(=O)O)cc2cc(S(=O)(=O)O)cc(O)c12`, the Inhibition (MT4 [21]) is reported as 3%, the Cell viability (MT4 [22]) is reported as 0 and the Inhibition (MT4 [23]) is reported as 6%. It also gave an Inhibition (MT4 [24]) of 7%, an Inhibition (MT4 [25]) of 100% and a CC50 (MT4 [8]) of over 100 µg/mL. For the same compound, the inhibition [26] was 4%, the Inhibition (MT4 [27]) was 5% and the Cell viability (MT4 [28]) was 0. For the same compound, the EC50 (MT4 [13]) was 42 µg/mL (≈ 75.3 µM), the inhibition [29] was 9% and the Inhibition (MT4 [30]) was 12%. For the same compound, the Cell viability (MT4 [31]) was 0, the ID50 [32] was 50 µg/mL (≈ 89.6 µM) and the Cell viability (MT4 [33]) was 1. It also gave an Inhibition (MT4 [34]) of 100%, an EC50 (MT4 [19]) of 40 µg/mL (≈ 71.7 µM) and an Inhibition (MT4 [35]) of 0%.

Source: ChEMBL document CHEMBL1125724, “Potential anti-AIDS agents. Synthesis and antiviral activity of naphthalenesulfonic acid derivatives against HIV-1 and HIV-2” (1991)
